Measurements of several laboratories.
Target: Serine/threonine-protein kinase Nek10 (NEK10, Homo sapiens, UniProt Q6ZWH5)
Sequence (Q6ZWH5 1-1172, as in one of the studies): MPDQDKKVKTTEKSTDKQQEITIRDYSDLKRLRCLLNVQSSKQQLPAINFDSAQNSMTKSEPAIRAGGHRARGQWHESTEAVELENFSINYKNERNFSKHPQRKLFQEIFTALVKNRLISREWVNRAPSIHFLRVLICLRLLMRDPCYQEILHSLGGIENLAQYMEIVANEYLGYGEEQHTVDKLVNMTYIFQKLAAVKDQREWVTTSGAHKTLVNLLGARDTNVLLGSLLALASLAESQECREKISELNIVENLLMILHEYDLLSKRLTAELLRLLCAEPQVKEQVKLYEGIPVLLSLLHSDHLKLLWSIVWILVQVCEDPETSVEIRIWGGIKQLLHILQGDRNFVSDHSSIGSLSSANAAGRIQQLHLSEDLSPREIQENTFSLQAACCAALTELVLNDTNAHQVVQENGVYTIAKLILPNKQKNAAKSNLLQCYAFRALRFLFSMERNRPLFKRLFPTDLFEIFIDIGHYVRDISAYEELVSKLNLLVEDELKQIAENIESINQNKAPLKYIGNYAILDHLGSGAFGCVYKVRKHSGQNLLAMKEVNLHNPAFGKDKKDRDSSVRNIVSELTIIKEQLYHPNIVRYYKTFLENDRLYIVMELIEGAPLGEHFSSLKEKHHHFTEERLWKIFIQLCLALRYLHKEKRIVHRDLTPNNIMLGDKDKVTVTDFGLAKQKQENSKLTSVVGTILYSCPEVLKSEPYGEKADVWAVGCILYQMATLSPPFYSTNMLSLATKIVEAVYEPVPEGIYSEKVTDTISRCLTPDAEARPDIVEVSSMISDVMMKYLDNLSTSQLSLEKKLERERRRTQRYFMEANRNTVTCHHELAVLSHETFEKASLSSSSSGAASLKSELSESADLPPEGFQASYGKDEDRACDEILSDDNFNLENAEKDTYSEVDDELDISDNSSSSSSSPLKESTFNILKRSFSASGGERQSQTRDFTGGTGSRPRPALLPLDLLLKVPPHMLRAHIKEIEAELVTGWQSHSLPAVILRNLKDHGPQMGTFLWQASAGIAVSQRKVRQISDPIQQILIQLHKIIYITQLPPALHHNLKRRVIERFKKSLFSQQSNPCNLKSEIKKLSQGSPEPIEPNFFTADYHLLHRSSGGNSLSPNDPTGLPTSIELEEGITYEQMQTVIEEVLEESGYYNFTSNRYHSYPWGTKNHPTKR

| Compound | assay | conditions | remaining binding [%] |
| --- | --- | --- | --- |
| CN(c1nccc(-c2cnn3ncccc23)n1)C1CC1 | binding | 1 µM | 100 |
| O=C(Nc1c[nH]nc1C(=O)NC1CCNCC1)c1cc(F)cc(F)c1 | binding, competition with immobilised ligand | 1 µM | 100 |
| N[C@@H]1CCN(c2nccc(-c3cnn4ncccc34)n2)C1 | binding | 1 µM | 100 |
| O=C(Nc1cccnn1)N1CCC(=Cc2cccc(Oc3ccc(C(F)(F)F)cn3)c2)CC1 | cell-free assay, competition with immobilised ligand | 1 µM | 100 |
| CC1CCCN1c1nccc(-c2cnn3ncccc23)n1 (stereo not drawn) | binding | 1 µM | 100 |
| C[C@@H](c1cccc(C#N)c1)n1cc(Cl)cc(C(N)=O)c1=N | cell-free assay, competition with immobilised ligand | 1 µM | 91 |
| COc1cnc(Nc2cccc(S(N)(=O)=O)c2)nc1N1CCN(c2ccccc2)CC1 | binding, competition with immobilised ligand | 1 µM | 69 |
| CNC(=O)c1ccc(Nc2ncc(C(F)(F)F)c(NCc3nccnc3N(C)S(C)(=O)=O)n2)cc1 | cell-free assay, competition with immobilised ligand | 0.1 µM | 100 |
| CN(C)c1nccc(-c2cnc3ncccn23)n1 | binding | 1 µM | 59 |
| O=C(c1ccc(Nc2ncc(Cl)c(-c3ccc(Cl)s3)n2)cc1)N1CCC(N2CCCC2)CC1 | binding, competition with immobilised ligand | 1 µM | 30 |
| Nc1ncc2c(n1)-c1c([nH]c3ccc(C#CC4CC4)cc13)CCCC2 | binding, competition with immobilised ligand | 1 µM | 79 |
| Cc1cnc(Nc2ccc(C(=O)N3CCC(N4CCCC4)CC3)cc2)nc1-c1cc2ccccc2s1 | binding, competition with immobilised ligand | 1 µM | 71 |
| C[C@@H](c1ccc(-n2cnc3c(N)ncnc32)cc1)N1CCc2nn(C)c(Cc3ccccc3)c2C1=O | binding, competition with immobilised ligand | 0.1 µM | 80 |
| Cc1c[nH]c2nccc(Oc3c(F)cc(Nc4cc(Cl)nc(N)n4)cc3F)c12 | cell-free assay, competition with immobilised ligand | 0.1 µM | 75 |
| COc1ncc2cc3ccccc3nc2c1C#N | cell-free assay, competition with immobilised ligand | 5 µM | 98 |
| CCOCCn1cc(C(=O)Nc2ccc(-n3nc(-c4cccnc4)cc3C(F)(F)F)cn2)ccc1=O | cell-free assay, competition with immobilised ligand | 1 µM | 94 |
| O=C(NCCCN1CCOCC1)c1ccc(Nc2ncc(Cl)c(-c3ccc(Cl)s3)n2)cc1 | binding, competition with immobilised ligand | 1 µM | 48 |
| c1cncc(-c2cccc(Nc3nccc(NC4CCCCC4)n3)c2)c1 | binding, competition with immobilised ligand | 10 µM | 1.6 |
